What was measured:
[1] = biological target: Sodium-dependent serotonin transporter (Rattus norvegicus, UniProt P31652); assay: Binding affinity towards serotonin transporter by displacement of [3H]- paroxetine radioligand from rat brain
In short: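 Midbrain tissue (1.5 mg original wet weight) with 0.2 nM [3H]paroxetine in 50 mM Tris, 120 mM NaCl, 5 mM KCl, pH 7.4, for 90 min at room temperature; nonspecific binding defined with 1 μM citalopram. Terminated by filtration through polyethylenimine-soaked GF/B filters with ice-cold buffer washes. Mean ± SE of four triplicate experiments.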

[2] = biological target: Sodium-dependent dopamine transporter (Rattus norvegicus, UniProt P23977); assay: Binding affinity towards Dopamine transporter by displacement of [3H]WIN-35428 radioligand from rat brain
[3] = biological target: Norepinephrine transporter (Rattus norvegicus, UniProt Q9WTR4); assay: Binding affinity towards norepinephrine transporter by displacement of [3H]nisoxetine radioligand from rat brain
[4] = biological target: Monoamine transporters; serotonin & dopamine (Rattus norvegicus) (UniProt P31652+P23977); assay: Ratio between serotonin transporter and Dopamine transporter; assay type: protein assay
[5] = biological target: Monoamine transporters; Norepininephrine & dopamine (Rattus norvegicus) (UniProt P23977+Q9WTR4); assay: Ratio between norepinephrine and Dopamine transporter; assay type: protein assay

Monoamine transporters; serotonin & dopamine (Rattus norvegicus), sequence (P23977 whole entry, looked up): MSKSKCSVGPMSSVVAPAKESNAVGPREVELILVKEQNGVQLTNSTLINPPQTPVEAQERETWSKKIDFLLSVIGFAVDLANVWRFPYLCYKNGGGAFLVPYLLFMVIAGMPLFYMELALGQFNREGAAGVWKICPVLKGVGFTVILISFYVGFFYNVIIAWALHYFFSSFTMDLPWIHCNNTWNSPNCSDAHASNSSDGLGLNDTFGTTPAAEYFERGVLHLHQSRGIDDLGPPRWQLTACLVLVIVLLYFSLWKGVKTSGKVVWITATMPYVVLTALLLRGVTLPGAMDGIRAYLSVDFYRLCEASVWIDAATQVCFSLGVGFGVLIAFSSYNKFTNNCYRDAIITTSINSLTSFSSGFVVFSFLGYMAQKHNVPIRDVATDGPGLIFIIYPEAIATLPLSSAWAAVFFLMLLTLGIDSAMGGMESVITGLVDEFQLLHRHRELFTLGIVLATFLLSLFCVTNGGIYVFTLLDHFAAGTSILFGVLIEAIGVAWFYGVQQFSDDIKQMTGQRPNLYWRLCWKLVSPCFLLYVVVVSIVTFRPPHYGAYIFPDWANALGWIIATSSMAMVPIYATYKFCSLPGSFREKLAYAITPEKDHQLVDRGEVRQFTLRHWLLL
Monoamine transporters; serotonin & dopamine (Rattus norvegicus), sequence (P31652 whole entry, looked up): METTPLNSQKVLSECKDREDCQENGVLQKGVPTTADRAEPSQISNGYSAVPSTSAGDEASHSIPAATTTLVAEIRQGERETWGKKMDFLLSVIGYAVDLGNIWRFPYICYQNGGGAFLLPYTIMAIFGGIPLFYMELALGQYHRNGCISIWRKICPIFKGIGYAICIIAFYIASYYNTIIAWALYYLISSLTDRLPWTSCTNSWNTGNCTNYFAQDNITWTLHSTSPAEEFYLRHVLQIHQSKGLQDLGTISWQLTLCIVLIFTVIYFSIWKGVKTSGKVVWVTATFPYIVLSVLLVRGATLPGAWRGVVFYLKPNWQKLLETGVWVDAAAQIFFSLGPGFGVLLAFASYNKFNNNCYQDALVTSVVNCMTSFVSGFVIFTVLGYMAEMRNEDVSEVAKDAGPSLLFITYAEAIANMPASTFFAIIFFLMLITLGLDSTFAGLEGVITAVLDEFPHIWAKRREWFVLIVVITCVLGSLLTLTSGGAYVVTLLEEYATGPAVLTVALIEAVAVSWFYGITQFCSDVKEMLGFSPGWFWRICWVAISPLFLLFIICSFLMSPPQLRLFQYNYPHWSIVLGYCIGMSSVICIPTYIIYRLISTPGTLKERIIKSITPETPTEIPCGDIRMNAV
Sodium-dependent dopamine transporter, sequence (P23977 whole entry): as the sequence (P23977 whole entry, looked up) above
Sodium-dependent serotonin transporter, sequence (P31652 whole entry): as the sequence (P31652 whole entry, looked up) above
Norepinephrine transporter, sequence (Q9WTR4 whole entry): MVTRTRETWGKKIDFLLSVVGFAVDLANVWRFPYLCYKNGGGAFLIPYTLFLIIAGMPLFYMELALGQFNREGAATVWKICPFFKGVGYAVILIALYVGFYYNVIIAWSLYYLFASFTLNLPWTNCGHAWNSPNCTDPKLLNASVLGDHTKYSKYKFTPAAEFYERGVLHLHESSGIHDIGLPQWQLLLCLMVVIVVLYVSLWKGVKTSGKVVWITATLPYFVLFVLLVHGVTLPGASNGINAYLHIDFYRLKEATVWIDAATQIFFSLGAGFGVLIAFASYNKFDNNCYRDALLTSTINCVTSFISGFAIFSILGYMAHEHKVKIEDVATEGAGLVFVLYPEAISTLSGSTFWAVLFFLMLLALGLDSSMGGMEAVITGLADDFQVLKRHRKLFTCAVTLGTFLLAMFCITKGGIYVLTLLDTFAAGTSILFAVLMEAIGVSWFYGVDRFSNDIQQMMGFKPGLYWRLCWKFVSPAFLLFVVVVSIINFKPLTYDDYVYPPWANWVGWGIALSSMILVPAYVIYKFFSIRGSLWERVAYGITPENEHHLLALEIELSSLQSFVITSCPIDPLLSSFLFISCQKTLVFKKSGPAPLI

Cc1noc(C2C3CC[C@H](C[C@@H]2c2ccccc2)N3C)n1 (stereo in doubt; 6) [listing 1 of 2 here]
IC50 [1]: 33100 nM
IC50 [2]: 1030 nM
IC50 [3]: 71000 nM

Cc1noc(C2C3CC[C@H](C[C@@H]2c2ccc(Cl)cc2)N3C)n1 (some centres undefined)
IC50 [1]: 2580 nM
IC50 [3]: 363 nM

Cc1noc(C2C3CC[C@H](C[C@@H]2c2ccccc2)N3C)n1 (stereo in doubt; 8) [listing 1 of 2 here]
Ratio [4]: 243
Ratio [5]: 42

CN1C2CCC1C(C(=O)Oc1ccccc1)C(c1ccc(Cl)cc1)C2 (centres undefined)
IC50 [2]: 1.99 nM
Ratio [5]: 1490
IC50 [3]: 2960 nM

Cc1noc(C2C3CC[C@H](C[C@@H]2c2ccccc2)N3C)n1 (stereo in doubt; 8) [listing 2 of 2 here]
IC50 [1]: 40600 nM
IC50 [2]: 167 nM
IC50 [3]: 6990 nM

Cc1noc(C2C3CC[C@H](C[C@@H]2c2ccccc2)N3C)n1 (stereo in doubt; 6) [listing 2 of 2 here]
Ratio [4]: 32
Ratio [5]: 69

CC(C)c1noc(C2C3CC[C@H](C[C@@H]2c2ccc(Cl)cc2)N3C)n1 (some centres undefined)
IC50 [1]: 3460 nM
IC50 [2]: 6 nM
Ratio [4]: 577
Ratio [5]: 23
IC50 [3]: 135 nM

Cc1ccc([C@H]2C[C@H]3CCC(C2C(=O)Oc2ccccc2)N3C)cc1 (some centres undefined)
IC50 [1]: 24500 nM
IC50 [2]: 3.27 nM
Ratio [5]: 1780
IC50 [3]: 5830 nM

COC(=O)[C@@H]1C2CC[C@H](C[C@@H]1c1ccccc1)N2C
IC50 [3]: 920 nM

CN1C2CC[C@@H]1C[C@H](c1ccc(Cl)cc1)C2c1nc(-c2ccccc2)no1 (some centres undefined)
IC50 [1]: 195 nM
IC50 [2]: 1.62 nM
Ratio [4]: 120
Ratio [5]: 151
IC50 [3]: 245 nM

CN1C2CC[C@@H]1C[C@H](c1ccc(Cl)cc1)C2c1nc(-c2ccc(Cl)cc2)no1 (some centres undefined)
IC50 [1]: 404 nM
IC50 [2]: 4.06 nM
Ratio [4]: 100
Ratio [5]: 1000
IC50 [3]: 4070 nM

COc1ccc(-c2noc(C3C4CC[C@H](C[C@@H]3c3ccc(Cl)cc3)N4C)n2)cc1 (some centres undefined)
IC50 [1]: 337 nM
IC50 [2]: 1.81 nM
Ratio [4]: 186
Ratio [5]: 461
IC50 [3]: 835 nM

CC(C)OC(=O)C1C2CC[C@H](C[C@@H]1c1ccc(Cl)cc1)N2C (some centres undefined)
IC50 [1]: 1400 nM
IC50 [2]: 1.41 nM
Ratio [5]: 551
IC50 [3]: 778 nM

Cc1noc(C2C3CC[C@H](C[C@@H]2c2ccccc2)N3C)n1 (stereo in doubt; 7) [listing 1 of 2 here]
IC50 [1]: 29400 nM
IC50 [2]: 204 nM
IC50 [3]: 35800 nM

CN1C2CC[C@@H]1C[C@H](c1ccc(Cl)cc1)C2c1nc(-c2ccc(Br)cc2)no1 (some centres undefined)
IC50 [1]: 106 nM
IC50 [2]: 3.44 nM
Ratio [4]: 31
Ratio [5]: 532
IC50 [3]: 1830 nM

Cc1noc(C2C3CC[C@H](C[C@@H]2c2ccccc2)N3C)n1 (stereo in doubt; 5a) [listing 1 of 2 here]
IC50 [1]: 3830 nM
IC50 [2]: 100 nM
IC50 [3]: 7880 nM

Cc1noc(C2C3CC[C@H](C[C@@H]2c2ccccc2)N3C)n1 (stereo in doubt; 7) [listing 2 of 2 here]
Ratio [4]: 144
Ratio [5]: 176

Cc1ccc([C@H]2C[C@H]3CCC(C2c2nc(-c4ccccc4)no2)N3C)cc1 (some centres undefined)
IC50 [1]: 1070 nM
IC50 [2]: 2.33 nM
Ratio [4]: 459
Ratio [5]: 26
IC50 [3]: 60 nM

Cc1noc(C2C3CC[C@H](C[C@@H]2c2ccccc2)N3C)n1 (stereo in doubt; 5a) [listing 2 of 2 here]
Ratio [4]: 38
Ratio [5]: 79
